Bioassay records from PubChem.
CHRM1 PAM: positive allosteric modulators of human M1 muscarinic receptor; P11229; CHO-K1 hM1, Fluo-8 calcium fluorescence, ACh EC20; 0% = ACh EC20, 100% = maximal ACh; activation, % at 3 µM; 360,000 tested, 0.088% active; AID 588819; in the data active = activation above about 19%, passing the limit was not always enough
Target sequence (P11229 whole entry, looked up): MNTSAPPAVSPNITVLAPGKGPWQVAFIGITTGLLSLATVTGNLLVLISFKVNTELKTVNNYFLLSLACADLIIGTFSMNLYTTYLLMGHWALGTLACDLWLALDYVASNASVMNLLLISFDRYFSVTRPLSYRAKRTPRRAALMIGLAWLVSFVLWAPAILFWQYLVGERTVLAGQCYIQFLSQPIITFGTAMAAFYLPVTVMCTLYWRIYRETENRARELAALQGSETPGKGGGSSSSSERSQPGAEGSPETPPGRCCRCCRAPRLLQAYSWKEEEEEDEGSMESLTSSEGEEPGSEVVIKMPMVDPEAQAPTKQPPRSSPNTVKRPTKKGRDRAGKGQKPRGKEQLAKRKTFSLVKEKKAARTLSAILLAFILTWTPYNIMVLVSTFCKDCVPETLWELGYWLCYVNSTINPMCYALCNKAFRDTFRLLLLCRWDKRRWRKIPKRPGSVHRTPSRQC
CHRM1 agonist: agonists of human M1 muscarinic receptor; CHO-K1 hM1, Fluo-8 calcium fluorescence, agonist mode; 0% DMSO, 100% acetylcholine EC100; activation, % at 3 µM; 360,000 tested, 0.33% active;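 active = activation above the run's mean compound activation plus 3 SD, cut at about 16% in these data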;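 also: peak over basal fluorescence ratio within a 140 s kinetic read after compound addition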
CHRM1 antagonist: antagonists of human M1 muscarinic receptor; P11229; CHO-K1 hM1, Fluo-8 calcium fluorescence, ACh EC80 antagonist; inhibition, % at 3 µM; 360,000 tested, 1.3% active; AID 588852;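 active = percent inhibition above its own plate's cutoff, namely the mean of that plate's compound wells plus 3 SD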;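 also: peak over basal fluorescence ratio during 140 s after agonist addition; 0% = ACh EC80 plus DMSO and 100% = DMSO alone without agonist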
M5 antag: antagonists of human muscarinic M5 receptor (CHRM5); CHO-hM5 cells, Fluo-8 calcium fluorescence, ACh EC80; P08912; 360,000 tested, 0.59% active; AID 624040; inhibition, % at 3 µM;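 active = inhibition above a per-plate cutoff, the mean of that plate's test compounds plus 3 SD, cut at about 27% in these data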;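 also: 0% = acetylcholine EC80 with DMSO and 100% = DMSO without agonist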
M5 ag: CHRM5 agonism in calcium assay | P08912 | CHO-K1 hM5 cells, Fluo-8 calcium fluorescence; 0% DMSO wells, 100% maximal acetylcholine response | activation, % at 3 µM | 360,000 tested, 0.19% active;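 active = activation above the run's mean over test compounds plus 3 SD, cut at about 23% in these data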;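 also: signal is peak over basal fluorescence ratio across the kinetic read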
CHRM5 PAM: CHRM5 positive allosteric modulation; AID 624038; activation, % at 3 µM; 360,000 tested, 0.3% active; CHO-K1 hM5, Fluo-8 calcium, ACh EC20 PAM; 0% = ACh EC20, 100% = ACh EC100;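 active = activation above the run cutoff, the mean activation of all test compounds plus 3 SD, cut at about 18% in these data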
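Replicates: One well per compound, no replicates | System: Human M5 receptor in CHO-K1 cells | Benchmarks: Low control EC20 acetylcholine (0%), high control EC100 acetylcholine (100%) | Probe or stimulus: Acetylcholine, EC20 level | Times: Fluo-8 loading 80 min at 37 °C plus 30 min room temperature | Signal: Intracellular calcium via Fluo-8 fluorescence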
Numbers without * were called inactive. Only some compounds are listed: those with a hit (about 2.1% of all), similar ones and a draw of the others.

SMILES	CHRM1 PAM	CHRM1 agonist	CHRM1 antagonist	M5 antag	M5 ag	CHRM5 PAM
Cc1ccc(-n2nc3ccc(N)cc3n2)cc1C	18.1	1.1	-24.6	-14.6	12.8	20.5*
COc1cccc(CC(NC(C)=O)C(=O)NC2CCN(C(=O)c3ccc(Cl)cc3)CC2)c1OC (configuration not stated)	29.5*	1.0	-22.3	8.1	-3.2	1.5
CC(C)CNC(=O)C1c2ccccc2Oc2ccccc21	5.8	-5.0	-4.2	7.4	-5.3	6.1
C[C@@H]1CNC(=O)c2c(C(=O)NC3CCN(C(=O)OC(C)(C)C)CC3)ncn21	8.8	-2.5	-3.1	-10.0	4.0	8.6
CCC(=O)/C=C1/Sc2ccccc2N1CC	1.1	-6.5	-19.3	3.8	-0.7	-4.1
CC(C)(C)c1ccc(-n2nc(C#N)c(Cl)cc2=O)cc1	-17.5	-10.6	44.6*	33.0*	-2.1	-0.2
COc1cc(S(=O)(=O)N2CCC(C(N)=O)CC2)c(C)cc1C	1.3	-1.6	0.1	0.1	2.0	-5.0
O=C(CCNC(=O)c1ccc(Br)cc1)Nc1nc2ccccc2[nH]1	2.6	-1.2	-4.4	-4.6	1.0	5.8
CCOc1cc(N2CCOCC2)c(OCC)cc1NS(=O)(=O)c1ccc(Cl)s1	19.2	1.3	-32.8	1.8	-3.0	0.1
c1ccc(Cn2c3ccccc3c3nnc(SCCN4CCCCC4)nc32)cc1	-22.9	-9.5	29.4	6.5	-20.3	-11.3
O=C(c1cccs1)N1CCN(C2CCN(Cc3ccccc3)CC2)CC1	-20.1	-6.4	38.7*	6.8	-13.4	-9.2
CCc1cccc(CC)c1N1C(=O)C2=C(SCCCS2)C1=O	-15.9	20.2*	15.7	12.4	11.4	-9.2
Cc1ccc(/C=C2\NC(=S)NC2=O)cc1[N+](=O)[O-]	11.6	-9.1	-3.1	-10.1	-3.5	-4.9
Cc1cc(-n2cccn2)ccc1CN1CCN(CC(C)C)C(CCO)C1 (configuration not stated)	-24.0	-7.1	47.7*	-4.6	-18.0	-4.3
COc1ccc(CNC(=O)CN2CCN(C(c3ccccc3)c3ccccc3)CC2)cc1	-19.4	-6.3	34.4*	7.0	-12.7	-6.6
CCC(C)N(CCNC(=O)CC1Oc2ccc(C)cc2NC1=O)C1CCCCC1 (configuration not stated)	-35.4	-14.1	101.4*	18.5	-6.0	-21.9
C=CCN1C(=O)/C(=C2/Sc3ccccc3N2CC)SC1=S	3.3	-4.1	-10.1	3.5	-0.1	4.8
C(=C\c1ccccc1)/CSc1nc2ncccc2[nH]1	-1.9	-0.8	-6.3	2.7	2.0	-2.5
Cc1ccc(Cn2cccc(NC(=O)NC3CCCCC3)c2=O)cc1	2.1	-2.9	-4.4	-8.0	-4.6	33.8*
CCOC(=O)N1CCN(c2ccnc3cc(Cl)ccc23)CC1	-38.1	-12.3	90.8*	12.6	-5.1	-15.1
CC(=O)NNC(=S)NC(=O)c1ccc(C)cc1	2.2	-3.6	-3.3	14.5	-0.1	-3.2
CCCOc1ccc(C(=O)NCCCn2ccnc2)cc1	0.0	-4.8	5.5	-2.9	-3.0	1.1
CC(C)c1c(C(=O)N/N=C/c2cccs2)nnn1-c1nonc1N	-5.8	33.6*	9.2	4.5	16.1	-6.0
Cn1ccc(C(=O)OCC(=O)Nc2cccc(Cl)c2)n1	3.2	-1.5	-1.6	5.7	0.4	0.5
O=C1NC2(CCCCC2)N=C1c1ccc(F)cc1	6.1	-5.4	4.1	-4.5	-1.0	-2.4
SMILES	CHRM1 PAM	CHRM1 agonist	CHRM1 antagonist	M5 antag	M5 ag	CHRM5 PAM
CSc1ccc(CN2CCC(Oc3ccc(C(=O)N4CCCC4)cc3)CC2)cc1	-22.9	-4.8	86.7*	7.7	-8.9	-7.5
Cc1ccc(C(C)C)c(OCC(=O)Nc2ccccc2N2CCN(C)CC2)c1	-8.4	-2.9	10.6	6.2	-3.3	-6.7
Cc1sc2ncnc(NCC3COc4ccccc4O3)c2c1C (configuration not stated)	-16.8	-4.7	30.1	38.3*	1.4	-17.0
COc1ccc(N(C)S(=O)(=O)c2cccc(C(=O)NCC(c3cccs3)N(C)C)c2)cc1 (configuration not stated)	-26.2	-7.4	52.3*	-3.8	-5.9	-7.3
O=C(Cn1nnc(-c2ccc([N+](=O)[O-])cc2)n1)NNC(=O)c1ccccc1	0.2	-2.6	1.7	31.1*	-4.0	-7.5
CCCCCOc1ccc2oc(=O)c3c(c2c1)CCCN3C(=O)CN1CCCC(C(=O)OCC)C1 (configuration not stated)	-19.0	-3.7	34.7*	-0.3	-13.3	-26.0
OC(CC#CCN1CCOCC1)(c1ccccc1)c1ccccc1	5.2	-9.3	-10.4	4.4	0.6	-5.7
CC(C)(C)C(=O)N1CCN(c2ccc3c(c2)C2CC3CCN2C(=O)OCc2ccccc2)CC1 (configuration not stated)	3.6	-5.1	-3.8	-5.4	1.8	2.5
Cc1c(N2C(=O)CSC2c2ccco2)c(=O)n(-c2ccccc2)n1C (configuration not stated)	10.7	-2.5	-24.7	9.6	-3.8	2.5
CC1(C)CC(NCCN2CCN(C3=CC(=C(C#N)C#N)CC(C)(C)C3)CC2)=CC(=C(C#N)C#N)C1	2.9	-5.1	-2.9	0.8	3.0	2.5
CC(C)c1ccc2c(c1)C(N1CCN(C)CC1)Cc1cccnc1S2 (configuration not stated)	-7.4	-7.4	6.5	5.1	-19.6	-12.7
COc1ccc(N)c2c1C(=O)c1ccccc1C2=O	7.3	-4.2	-3.3	-4.1	-0.1	-0.5
COc1ccc(OC)c(C2(O)CSC(=Nc3cccnc3)N2Cc2ccco2)c1 (configuration not stated)	1.7	-1.8	1.1	10.5	-8.2	-1.0
CC(C)c1c(C(=O)N/N=C/c2ccoc2)nnn1-c1nonc1N	6.1	9.5	-8.3	-12.3	2.6	3.3
COc1ccc(CCNC(=O)c2ccc(CS(=O)(=O)c3ccc(C)cc3)o2)cc1OC	-1.9	1.6	5.8	1.1	-0.9	-33.5
N#C/C(=C/c1ccccc1)C(=O)NCc1ccccc1	15.9	0.5	-12.9	-9.3	1.1	3.5
CCN(c1ccc(NS(=O)(=O)c2cc(Cl)ccc2Cl)cc1)C(C)C	-25.5	-12.7	75.5*	21.5	-8.3	-18.3
COc1cc(OC)c(OC)cc1CCC(C)NCCC(c1ccccc1)c1ccccc1 (configuration not stated)	-35.0	-8.7	73.7*	9.1	-5.1	-12.0
